From PubChem
RanGTP-Impb inh = inhibitors of RanGTP-importin-beta interaction, primary screen, biochemical, FRET, CFP-Ran, YFP-importin-beta, homogeneous; cell-free CFP-Ran/YFP-importin-beta FRET ratio; inhibition, % (no concentration beside the values); AID 2216; 1.1% of 300,000 active;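 active = more than half of the replicate wells show a fall in the fluorescence ratio signal beyond about 16%, limit read from the data, passing the limit was not always enough; inconclusive = exactly half of the replicate wells pass the set limit; inactive = fewer than half of replicates pass the limit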
Hck-Nef inh = inhibitors of human Hck kinase activated by Nef | 0.68% of 220,000 active | AID 463187 | inhibition, % at 20 µM | Recombinant Hck-YEEI plus Nef, Z-Lyte FRET kinase assay;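 active = Hck-Nef kinase inhibition above about 50%, limit read from the data; inactive = inhibition below that limit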
Runt-CBFb FRET = Runt domain-CBFb interaction inhibition; 0.46% of 220,000 active; inhibition, % at 20 µM; AID 1496; Cerulean-Runt/Venus-CBFb FRET ratio 530/480, 1 h;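 active = inhibition over about 50% at 20 µM in the single-dose screen, limit read from the data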
Target sequence (Q01196 whole entry, looked up, the tested form may be a part): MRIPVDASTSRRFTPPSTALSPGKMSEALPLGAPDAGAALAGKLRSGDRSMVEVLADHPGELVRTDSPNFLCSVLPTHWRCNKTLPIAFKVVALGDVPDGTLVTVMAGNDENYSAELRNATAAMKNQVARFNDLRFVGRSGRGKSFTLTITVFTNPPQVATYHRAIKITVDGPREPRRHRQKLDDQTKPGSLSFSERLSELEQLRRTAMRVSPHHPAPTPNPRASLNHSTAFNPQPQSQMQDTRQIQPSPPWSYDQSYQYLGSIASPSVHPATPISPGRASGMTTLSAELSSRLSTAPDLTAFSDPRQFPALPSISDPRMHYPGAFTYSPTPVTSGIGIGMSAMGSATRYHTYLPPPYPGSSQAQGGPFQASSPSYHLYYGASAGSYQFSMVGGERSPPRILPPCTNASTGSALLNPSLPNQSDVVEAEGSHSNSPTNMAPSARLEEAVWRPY
Target sequence (Q13951 whole entry, looked up, the tested form may be a part): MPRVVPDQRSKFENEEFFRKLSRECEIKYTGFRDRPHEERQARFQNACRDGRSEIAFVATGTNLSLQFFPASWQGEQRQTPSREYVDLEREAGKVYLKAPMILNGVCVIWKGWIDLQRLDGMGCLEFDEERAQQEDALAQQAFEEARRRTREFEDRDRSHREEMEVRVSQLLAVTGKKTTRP
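Measured by: fluorescence energy transfer, 422 nm excitation, 530/480 nm emission; test system: Cerulean-tagged RUNX1 Runt domain (FRET donor) fusion protein; buffer or medium: Tris pH 7.5 buffer with BSA; compound: one dose, 20 µM compound, 1% DMSO; times: two 1 h room-temperature incubations shielded from light; benchmarks: unlabeled CBFb 5 µM, positive control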
Runt-SMMHC FRET = blocks binding of human RUNX1 Runt domain to CBFb-SMMHC; 0.74% of 220,000 active; inhibition, % at 20 µM; Q01196+Q13951; Cerulean-Runt/Venus-CBFb-SMMHC FRET ratio 530/480, 1 h;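 active = mean inhibition across duplicate retests at 20 µM reaching about 50%, limit read from the data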;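 note: inhibitors lower the FRET ratio by blocking Runt binding to CBFb-SMMHC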
YIC counter = counter-screen: alters YIC FRET probe signal; shares compounds with RanGTP-Impb inh; Purified YIC probe, intramolecular FRET ratio YFP/CFP; IC50, µM; 40% of 1,000 active;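 active = fitted half-maximal inhibitory concentration no more than tenfold above the top dose tested; inconclusive = flat fit with 30 to 70% activity, or poor fit; inactive = half-maximal concentration beyond tenfold above the top dose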
A number is an active result. Most compounds without a hit are left out; they make up all but 1.9% or so of the library.

Cn1c(C(=O)NC2CCCCC2)cc2c(=O)n3ccccc3nc21 was read as RanGTP-Impb inh inactive.
O=C(CCS(=O)(=O)c1ccccc1)Nc1ccc(Cl)cn1 was read as RanGTP-Impb inh inactive.
For COc1cccc(C(=O)/C=C/Nc2cc(C)ccc2O)c1 the results were RanGTP-Impb inh 30.0, Hck-Nef inh inactive, Runt-CBFb FRET inactive, Runt-SMMHC FRET inactive and YIC counter inactive.
`O=C(NCc1ccc(C(F)(F)F)cc1)C1CC(c2ccc(C(F)(F)F)cc2)=NO1` (stereo unspecified) gave RanGTP-Impb inh inactive.
For COCCNC(=O)c1cnn2c(C(F)F)cc(-c3ccc(C)cc3)nc12 the results were RanGTP-Impb inh 18, Hck-Nef inh inactive, Runt-CBFb FRET inactive, Runt-SMMHC FRET inactive and YIC counter 42.
Screening CCCn1c(SCC(=O)Nc2ccc(NC(C)=O)cc2)nc2c1c(=O)n(C)c(=O)n2C returned RanGTP-Impb inh 17 and YIC counter inactive.
CCN(CC)S(=O)(=O)c1ccc2oc(C(=O)NCCCN3CCOCC3)c(C)c2c1 was read as RanGTP-Impb inh 17, Hck-Nef inh inactive, Runt-CBFb FRET inactive, Runt-SMMHC FRET inactive and YIC counter inactive.
COc1ccc(/C=N/c2sc3c(c2C#N)CCN(Cc2ccccc2)C3)c(O)c1 was read as RanGTP-Impb inh inactive, Hck-Nef inh inactive, Runt-CBFb FRET inactive and Runt-SMMHC FRET inactive.
O=C(O)c1cc2nc(-c3cccs3)cc(C(F)(F)F)n2n1 was read as RanGTP-Impb inh inconclusive, Hck-Nef inh inactive, Runt-CBFb FRET inactive and Runt-SMMHC FRET inactive.
Screening Cc1ccc(-c2oc3ccccc3c(=O)c2OCC(=O)O)cc1 returned RanGTP-Impb inh inactive, Hck-Nef inh inactive, Runt-CBFb FRET inactive and Runt-SMMHC FRET inactive.
Screening S=c1[nH]c2ccc3ccccc3c2[nH]1 returned RanGTP-Impb inh 17, Hck-Nef inh inactive, Runt-CBFb FRET inactive, Runt-SMMHC FRET inactive and YIC counter inactive.
For Cc1ccc(-c2c(C(=O)N/N=C/c3ccc4c(c3)OCO4)nnn2-c2nonc2N)cc1 the results were RanGTP-Impb inh 22.8 and YIC counter inactive.
For O=C(Oc1c(CN2CCOCC2)cc(Cl)c2cccnc12)c1ccccc1 the results were RanGTP-Impb inh 15.5, Hck-Nef inh inactive, Runt-SMMHC FRET inactive and YIC counter inactive.
CC1CCCN(C(=O)COC(=O)c2cc(-c3cccs3)nn2-c2ccccc2)C1 (stereo unspecified) was read as RanGTP-Impb inh inactive.
For Cc1ccc(Nc2cc(C)nn2-c2nc(C)cc(C)n2)cc1 the results were RanGTP-Impb inh 24, Hck-Nef inh inactive, Runt-CBFb FRET inactive, Runt-SMMHC FRET inactive and YIC counter inactive.
COC(=O)c1ccc(NC(=O)C(=O)N2CCN(C(=S)Nc3ccccc3OC)CC2)cc1 was read as RanGTP-Impb inh 20, Hck-Nef inh inactive, Runt-CBFb FRET inactive, Runt-SMMHC FRET inactive and YIC counter inactive.
Cn1c(SCCN2CCCC2)nnc1C1CCN(S(=O)(=O)c2cccc(F)c2)CC1 was read as RanGTP-Impb inh inactive.
For O=C(O)C1C2CCC(C2)C1C(=O)NCCc1ccc(F)cc1 (stereo unspecified) the results were RanGTP-Impb inh 21 and YIC counter inactive.
COc1ccccc1/C=C(/C(=O)OCC(=O)Nc1cc(C)ccc1C)c1ccccc1 was read as RanGTP-Impb inh inactive, Hck-Nef inh inactive, Runt-CBFb FRET inactive and Runt-SMMHC FRET inactive.
Screening COc1ccccc1NC(=O)c1cc2ccccc2nc1C returned RanGTP-Impb inh 22.6, Hck-Nef inh inactive, Runt-CBFb FRET inactive, Runt-SMMHC FRET inactive and YIC counter inactive.
Screening Cc1cccc(/C=N/c2sc3c(c2C#N)CCN(Cc2ccccc2)C3)c1O returned RanGTP-Impb inh 36.4, Hck-Nef inh inactive, Runt-CBFb FRET inactive, Runt-SMMHC FRET 125.5 and YIC counter inactive.
`N#CCCN1CCN(Cc2ccccc2)CCC1=O` gave RanGTP-Impb inh inactive.
`CCOC(=O)C1=C(N)OC2=C(C(=O)CCC2)C1c1sccc1C` (stereo unspecified) gave RanGTP-Impb inh 23, Hck-Nef inh inactive, Runt-CBFb FRET inactive, Runt-SMMHC FRET inactive and YIC counter inactive.
O=c1oc2c(CN3CCOCC3)c(O)ccc2c2ccccc12 was read as RanGTP-Impb inh inactive, Hck-Nef inh inactive and Runt-SMMHC FRET inactive.
COc1ccc(C2=NN(CN3C(=O)C(=O)c4ccccc43)C(c3cccc([N+](=O)[O-])c3)C2)cc1 (stereo unspecified) was read as RanGTP-Impb inh inactive, Hck-Nef inh inactive, Runt-CBFb FRET inactive and Runt-SMMHC FRET inactive.
COc1ccc(CCNc2nc3ccccc3n3nnnc23)cc1OC was read as RanGTP-Impb inh 28, Hck-Nef inh inactive, Runt-CBFb FRET inactive, Runt-SMMHC FRET inactive and YIC counter 25.
`Cc1ccc(NC(=O)COC(=O)Cc2ccsc2)c(C)c1` gave RanGTP-Impb inh 18.7, Hck-Nef inh inactive, Runt-CBFb FRET inactive, Runt-SMMHC FRET inactive and YIC counter inactive.
For Cc1cc(NC(=O)c2sc3ccccc3c2O)no1 the results were RanGTP-Impb inh 17 and YIC counter inconclusive.
Screening CC1(C#CC[N+]2(C)CCCCC2)CCC2C(O1)c1ccccc1OC2(C)C (stereo unspecified) returned RanGTP-Impb inh inactive, Hck-Nef inh inactive, Runt-CBFb FRET inactive and Runt-SMMHC FRET inactive.
`NS(=O)(=O)c1ccc(CCNC(=O)C2CCN(S(=O)(=O)c3ccc(Br)s3)CC2)cc1` gave RanGTP-Impb inh 24, Hck-Nef inh inactive, Runt-CBFb FRET inactive, Runt-SMMHC FRET inactive and YIC counter inactive.
Screening CC1CC1c1ccc(/C=C(\C#N)C(=O)Nc2ccccc2Cl)o1 (stereo unspecified) returned RanGTP-Impb inh 36, Hck-Nef inh inactive, Runt-CBFb FRET inactive, Runt-SMMHC FRET inactive and YIC counter 52.
`CCn1c(SCC(=O)N(Cc2ccccc2)C2CCS(=O)(=O)C2)nc2ccccc2c1=O` (stereo unspecified) gave RanGTP-Impb inh 20, Hck-Nef inh inactive, Runt-CBFb FRET inactive, Runt-SMMHC FRET inactive and YIC counter inactive.
`Cc1cnc(NC(=O)c2cccc(S(=O)(=O)N3CC(C)OC(C)C3)c2)s1` (stereo unspecified) gave RanGTP-Impb inh inactive, Hck-Nef inh inactive, Runt-CBFb FRET inactive and Runt-SMMHC FRET inactive.
Screening COc1cc(C(=O)NCC(=O)Nc2ccc(F)c(F)c2)ccc1OCC(=O)N1CCOCC1 returned RanGTP-Impb inh inactive.
For O=C(CN1CCN(C/C=C/c2ccccc2)CC1)NC(=O)NC1CCCCC1 the results were RanGTP-Impb inh 29, Hck-Nef inh inactive, Runt-CBFb FRET inactive, Runt-SMMHC FRET inactive and YIC counter inactive.
`Cc1cc(Cl)ccc1C(=O)C1CCCN(C(=O)c2n[nH]c3c2CCCC3)C1` (stereo unspecified) gave RanGTP-Impb inh 21, Hck-Nef inh inactive, Runt-CBFb FRET inactive, Runt-SMMHC FRET inactive and YIC counter inactive.
